{"data": "Published values from different studies", "target": "Tyrosine-protein kinase Yes (YES1, Homo sapiens, UniProt P07947)", "note": "Lines come from different studies, so protocols differ."}
{"Compound": "O=C(c1ccc(Nc2ncc(Cl)c(-c3cc4ccccc4s3)n2)cc1)N1CCC(N2CCCC2)CC1", "assay": "binding, competition with immobilised ligand", "setting": "1 µM", "remaining binding [%]": 71}
{"Compound": "F[C@@H]1CCN(c2nccc(-c3cnn4ncccc34)n2)C1", "assay": "binding", "setting": "1 µM", "remaining binding [%]": 90}
{"Compound": "COc1ncc2cc3ccccc3nc2c1C#N", "assay": "cell-free assay, competition with immobilised ligand", "setting": "5 µM", "remaining binding [%]": 100}
{"Compound": "CNC(=O)[C@@H]1CC[C@@H](n2c(-c3ccc4cnccc4c3)nc3ccc(C(=O)NCc4cccc(C(N)=O)c4)cc32)C1", "assay": "binding, competition with immobilised ligand", "setting": "1 µM", "remaining binding [%]": 100}
{"Compound": "N[C@H]1CCN(c2nccc(-c3cnn4ncccc34)n2)C1", "assay": "binding", "setting": "1 µM", "remaining binding [%]": 91}
{"Compound": "Cc1c(C(=O)O)cc(-c2ccc(C3CCNCC3)cc2)c2ccc(-c3ccc(C(F)(F)F)cc3)cc12", "assay": "cell-free assay, competition with immobilised ligand", "setting": "1 µM", "remaining binding [%]": 100}
{"Compound": "Cc1ccc(-n2nc(C(C)(C)C)cc2NC(=O)Nc2ccc(-n3c(N)c(C(N)=O)c4nc5ccccc5nc43)cc2)cc1", "assay": "cell-free assay, competition with immobilised ligand", "setting": "1 µM", "remaining binding [%]": 9.6}
{"Compound": "O=C(c1ccc(Nc2ncc(Cl)c(-c3ccc(Cl)s3)n2)cc1)N1CCC(N2CCCC2)CC1", "assay": "binding, competition with immobilised ligand", "setting": "1 µM", "remaining binding [%]": 55}
{"Compound": "COc1ccnn2ncc(-c3ccnc(N(C)C)n3)c12", "assay": "binding", "setting": "1 µM", "remaining binding [%]": 100}
{"Compound": "CCN1CCN(Cc2ccc(C(=O)Nc3ccc(C)c(Oc4ccc5c(c4)CC(=O)N5)c3)cc2C(F)(F)F)CC1", "assay": "binding, competition with immobilised ligand", "setting": "1 µM", "remaining binding [%]": 98}
{"Compound": "Cc1nc(C2CCN(C(=O)c3ccc(OC(F)(F)F)cc3N)CC2)c2ncc(N3CCN(C)CC3)cc2n1", "assay": "cell-free assay, competition with immobilised ligand", "setting": "1 µM", "remaining binding [%]": 100}
{"Compound": "CN(C)c1nccc(-c2cnn3ncccc23)n1", "assay": "binding", "setting": "1 µM", "remaining binding [%]": 78}
{"Compound": "CN1CCN(c2ccc(Nc3nccc(-c4cccc([N+](=O)[O-])c4)n3)cc2C(F)(F)F)CC1", "assay": "binding", "setting": "10 µM", "remaining binding [%]": 32}
{"Compound": "c1cncc(-c2cccc(Nc3nccc(NC4CCCCC4)n3)c2)c1", "assay": "binding, competition with immobilised ligand", "setting": "10 µM", "remaining binding [%]": 28}
{"Compound": "C[C@H](NC(=O)c1cnc2n1[C@](C)(Cc1ccc(C#N)cc1)C(=O)N2c1cc(Cl)c(F)c(Cl)c1)C(=O)NC1(c2ccccn2)CC1", "assay": "cell-free assay, competition with immobilised ligand", "setting": "1 µM", "remaining binding [%]": 100}
{"Compound": "O=C(NCCCN1CCOCC1)c1ccc(Nc2nccc(-c3cc4ccccc4s3)n2)cc1", "assay": "binding, competition with immobilised ligand", "setting": "1 µM", "remaining binding [%]": 91}
{"Compound": "CCC(=N\\O)/C(C)=C/c1ccc(F)cc1", "assay": "cell-free assay, competition with immobilised ligand", "setting": "1 µM", "remaining binding [%]": 87}
{"Compound": "Nc1ncc2c(n1)-c1c([nH]c3ccc(C#CC4CC4)cc13)CCCC2", "assay": "binding, competition with immobilised ligand", "setting": "1 µM", "remaining binding [%]": 100}
{"Compound": "FC(F)(F)Oc1cccc(-c2cnc3ccc(-c4ccncc4)nn23)c1", "assay": "binding, competition with immobilised ligand", "setting": "5 µM", "remaining binding [%]": 81}
{"Compound": "CC(=O)C1=C(C)N(c2cccc(C(F)(F)F)c2)C(=O)N[C@@H]1c1ccc(C#N)nc1", "assay": "cell-free assay, competition with immobilised ligand", "setting": "1 µM", "remaining binding [%]": 81.1}
{"Compound": "CN(CCCC(F)(F)F)c1nccc(-c2cnn3ncccc23)n1", "assay": "binding", "setting": "1 µM", "remaining binding [%]": 94}
{"Compound": "CN([C@@H]1CCc2c(CC(=O)O)c3cc(S(C)(=O)=O)ccc3n2C1)S(=O)(=O)c1ccc(F)cc1", "assay": "cell-free assay, competition with immobilised ligand", "setting": "1 µM", "remaining binding [%]": 88}
{"Compound": "C[C@@H]1CCN(c2nccc(-c3cnn4ncccc34)n2)C1", "assay": "binding", "setting": "1 µM", "remaining binding [%]": 100}
{"Compound": "Cc1c(NC(=O)c2cc(C(N)=O)nc3cc(F)ccc23)c(C(F)(F)F)nn1Cc1ccc(C#N)cc1", "assay": "cell-free assay, competition with immobilised ligand", "setting": "1 µM", "remaining binding [%]": 66}
{"Compound": "O=C(Nc1c[nH]nc1C(=O)NC1CCNCC1)c1cc(F)cc(F)c1", "assay": "binding, competition with immobilised ligand", "setting": "1 µM", "remaining binding [%]": 100}
